Test results published in ChEMBL document CHEMBL1150387, “Development and experimental validation of a docking strategy for the generation of kinase-targeted libraries” (J Med Chem, 2008).

How the values were obtained:
[1] = molecular target: Insulin-like growth factor 1 receptor (Homo sapiens) (UniProt P08069); assay: Inhibition of IGF1R at 10 uM by HTRF assay relative to control
Outline: (§1)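 HTRF kinase assay, one panel of kinases. Inhibitor stock 50 µM in 100% DMSO; tested at 10 µM. ATP and substrate at final levels near Km. Final buffer: 50 mM Hepes/NaOH pH 7.4, 40 µM Na3VO4, 0.005% Tween-20, 1 mM DTT, MnCl2 or MgCl2 at kinase-dependent levels. Started by adding ATP/substrate. Reaction run at room temperature, time varied by kinase. Detection mix in 50 mM Hepes pH 7.4, 0.1% BSA, 150 mM KF, incubated ≥1 h at room temperature. Activity expressed as % of uninhibited control; n=2.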

[2] = molecular target: T1, Ephrin type-B receptor 4 (Homo sapiens) (UniProt P54760); assay: Inhibition of EphB4 at 10 uM by HTRF assay relative to control; outline: as §1
T1 sequence (whole entry): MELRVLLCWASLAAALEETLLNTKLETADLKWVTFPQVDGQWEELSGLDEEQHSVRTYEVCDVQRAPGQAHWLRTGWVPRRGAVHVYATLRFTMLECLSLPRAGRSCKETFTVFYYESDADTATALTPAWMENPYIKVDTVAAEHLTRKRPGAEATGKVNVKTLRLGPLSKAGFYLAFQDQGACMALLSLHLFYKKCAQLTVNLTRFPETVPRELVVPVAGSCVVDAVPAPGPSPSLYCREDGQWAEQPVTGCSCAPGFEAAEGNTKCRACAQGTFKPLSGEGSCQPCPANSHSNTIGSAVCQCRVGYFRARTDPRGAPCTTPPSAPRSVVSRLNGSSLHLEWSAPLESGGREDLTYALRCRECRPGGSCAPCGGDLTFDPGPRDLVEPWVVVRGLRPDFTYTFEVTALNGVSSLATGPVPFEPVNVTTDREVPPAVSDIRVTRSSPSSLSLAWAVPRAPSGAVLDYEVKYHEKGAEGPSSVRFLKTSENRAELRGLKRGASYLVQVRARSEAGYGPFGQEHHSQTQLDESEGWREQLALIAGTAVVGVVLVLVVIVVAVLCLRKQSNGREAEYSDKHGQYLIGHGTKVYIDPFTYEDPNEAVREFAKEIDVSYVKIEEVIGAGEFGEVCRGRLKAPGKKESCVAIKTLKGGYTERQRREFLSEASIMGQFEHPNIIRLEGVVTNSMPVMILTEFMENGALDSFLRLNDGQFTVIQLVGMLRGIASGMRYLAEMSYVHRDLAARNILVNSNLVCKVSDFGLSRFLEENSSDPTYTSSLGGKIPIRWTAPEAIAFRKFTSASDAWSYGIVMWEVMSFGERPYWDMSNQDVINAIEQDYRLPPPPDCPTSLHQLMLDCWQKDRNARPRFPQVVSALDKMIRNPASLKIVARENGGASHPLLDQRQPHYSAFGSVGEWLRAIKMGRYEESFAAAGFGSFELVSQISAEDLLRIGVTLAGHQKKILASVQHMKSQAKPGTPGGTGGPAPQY

[3] = molecular target: Mitogen-activated protein kinase 14 (Homo sapiens) (UniProt Q16539); assay: Inhibition of p38alpha at 10 uM by HTRF assay relative to control; outline: as §1
Sequence of Mitogen-activated protein kinase 14 (Homo sapiens) (Q16539 whole entry): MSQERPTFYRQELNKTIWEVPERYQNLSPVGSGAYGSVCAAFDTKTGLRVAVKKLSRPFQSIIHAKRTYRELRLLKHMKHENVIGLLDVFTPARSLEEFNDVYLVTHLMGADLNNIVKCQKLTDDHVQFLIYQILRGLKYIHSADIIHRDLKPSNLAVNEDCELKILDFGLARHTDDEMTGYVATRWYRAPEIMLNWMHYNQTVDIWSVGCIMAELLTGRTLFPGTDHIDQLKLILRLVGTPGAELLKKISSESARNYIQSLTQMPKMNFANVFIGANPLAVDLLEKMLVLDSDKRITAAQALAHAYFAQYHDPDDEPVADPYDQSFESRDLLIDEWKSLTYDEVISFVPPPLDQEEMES

[4] = molecular target: Mitogen-activated protein kinase 8 (Homo sapiens) (UniProt P45983); assay: Inhibition of JNK1 at 10 uM by HTRF assay relative to control; outline: as §1
Sequence of Mitogen-activated protein kinase 8 (Homo sapiens) (P45983 whole entry): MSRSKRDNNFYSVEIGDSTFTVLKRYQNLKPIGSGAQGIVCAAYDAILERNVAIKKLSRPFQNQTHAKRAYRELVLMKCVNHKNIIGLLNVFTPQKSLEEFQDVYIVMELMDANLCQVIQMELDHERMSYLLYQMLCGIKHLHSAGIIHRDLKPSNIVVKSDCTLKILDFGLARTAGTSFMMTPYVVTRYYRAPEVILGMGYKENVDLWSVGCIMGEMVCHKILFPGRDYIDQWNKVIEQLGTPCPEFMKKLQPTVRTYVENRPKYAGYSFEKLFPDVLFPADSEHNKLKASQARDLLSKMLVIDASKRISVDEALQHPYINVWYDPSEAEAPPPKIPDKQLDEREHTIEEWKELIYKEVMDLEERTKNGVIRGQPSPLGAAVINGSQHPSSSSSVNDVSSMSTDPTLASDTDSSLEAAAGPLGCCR

[5] = molecular target: Mitogen-activated protein kinase 1 (Homo sapiens) (UniProt P28482); assay: Inhibition of ERK2 at 10 uM by HTRF assay relative to control; outline: as §1
Sequence of Mitogen-activated protein kinase 1 (Homo sapiens) (P28482 whole entry): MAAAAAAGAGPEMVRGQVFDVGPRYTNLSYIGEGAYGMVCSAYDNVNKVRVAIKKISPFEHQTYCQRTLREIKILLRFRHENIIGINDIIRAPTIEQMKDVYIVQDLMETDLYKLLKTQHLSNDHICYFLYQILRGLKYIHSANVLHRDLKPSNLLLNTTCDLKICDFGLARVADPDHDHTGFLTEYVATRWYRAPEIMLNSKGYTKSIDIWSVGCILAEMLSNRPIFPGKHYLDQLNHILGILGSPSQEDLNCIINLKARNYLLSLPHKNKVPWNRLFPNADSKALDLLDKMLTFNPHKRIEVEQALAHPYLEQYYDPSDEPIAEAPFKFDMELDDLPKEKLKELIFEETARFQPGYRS

[6] = molecular target: T2, Calcium/calmodulin-dependent protein kinase type IV (Homo sapiens) (UniProt Q16566); assay: Inhibition of CaMK4 at 10 uM by HTRF assay relative to control; outline: as §1
T2 sequence (whole entry): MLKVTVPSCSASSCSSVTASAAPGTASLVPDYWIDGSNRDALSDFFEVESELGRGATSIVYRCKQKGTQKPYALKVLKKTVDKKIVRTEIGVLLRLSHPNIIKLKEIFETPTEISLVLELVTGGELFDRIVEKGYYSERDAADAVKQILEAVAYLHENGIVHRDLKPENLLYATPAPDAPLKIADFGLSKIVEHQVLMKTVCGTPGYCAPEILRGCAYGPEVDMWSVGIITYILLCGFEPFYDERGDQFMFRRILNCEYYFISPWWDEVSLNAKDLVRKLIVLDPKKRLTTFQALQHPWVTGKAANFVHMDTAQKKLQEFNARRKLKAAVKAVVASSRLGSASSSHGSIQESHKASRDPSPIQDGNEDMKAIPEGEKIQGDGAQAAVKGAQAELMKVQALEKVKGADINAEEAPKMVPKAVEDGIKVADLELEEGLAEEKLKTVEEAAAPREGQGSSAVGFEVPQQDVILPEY

[7] = Inhibition of AMPKalpha at 10 uM by HTRF assay relative to control; outline: as §1
[8] = molecular target: Protein kinase C alpha type (Homo sapiens) (UniProt P17252); assay: Inhibition of PKCalpha at 10 uM by HTRF assay relative to control; outline: as §1
[9] = Inhibition of PKA at 10 uM by HTRF assay relative to control; outline: as §1
[10] = molecular target: T3, Tyrosine-protein kinase ZAP-70 (Homo sapiens) (UniProt P43403); assay: Inhibition of ZAP70 at 10 uM by HTRF assay relative to control; outline: as §1
T3 sequence (whole entry): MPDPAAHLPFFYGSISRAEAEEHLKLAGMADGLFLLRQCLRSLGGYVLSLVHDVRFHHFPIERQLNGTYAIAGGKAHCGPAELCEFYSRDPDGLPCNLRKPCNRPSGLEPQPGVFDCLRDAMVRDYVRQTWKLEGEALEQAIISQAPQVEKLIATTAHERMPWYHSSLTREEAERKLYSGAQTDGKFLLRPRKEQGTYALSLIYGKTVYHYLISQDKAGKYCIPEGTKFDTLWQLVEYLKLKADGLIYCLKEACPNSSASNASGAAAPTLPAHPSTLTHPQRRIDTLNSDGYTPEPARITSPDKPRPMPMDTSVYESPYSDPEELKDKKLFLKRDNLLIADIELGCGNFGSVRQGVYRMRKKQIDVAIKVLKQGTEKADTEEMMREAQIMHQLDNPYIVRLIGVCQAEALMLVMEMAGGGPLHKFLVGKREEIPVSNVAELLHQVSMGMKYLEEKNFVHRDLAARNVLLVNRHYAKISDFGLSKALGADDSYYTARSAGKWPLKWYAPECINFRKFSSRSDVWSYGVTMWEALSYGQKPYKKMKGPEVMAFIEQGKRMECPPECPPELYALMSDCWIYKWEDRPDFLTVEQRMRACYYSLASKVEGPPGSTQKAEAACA

[11] = molecular target: Proto-oncogene tyrosine-protein kinase Src (Homo sapiens) (UniProt P12931); assay: Inhibition of Src at 10 uM by HTRF assay relative to control; outline: as §1
Sequence of Proto-oncogene tyrosine-protein kinase Src (Homo sapiens) (P12931 2-536 limits assumed): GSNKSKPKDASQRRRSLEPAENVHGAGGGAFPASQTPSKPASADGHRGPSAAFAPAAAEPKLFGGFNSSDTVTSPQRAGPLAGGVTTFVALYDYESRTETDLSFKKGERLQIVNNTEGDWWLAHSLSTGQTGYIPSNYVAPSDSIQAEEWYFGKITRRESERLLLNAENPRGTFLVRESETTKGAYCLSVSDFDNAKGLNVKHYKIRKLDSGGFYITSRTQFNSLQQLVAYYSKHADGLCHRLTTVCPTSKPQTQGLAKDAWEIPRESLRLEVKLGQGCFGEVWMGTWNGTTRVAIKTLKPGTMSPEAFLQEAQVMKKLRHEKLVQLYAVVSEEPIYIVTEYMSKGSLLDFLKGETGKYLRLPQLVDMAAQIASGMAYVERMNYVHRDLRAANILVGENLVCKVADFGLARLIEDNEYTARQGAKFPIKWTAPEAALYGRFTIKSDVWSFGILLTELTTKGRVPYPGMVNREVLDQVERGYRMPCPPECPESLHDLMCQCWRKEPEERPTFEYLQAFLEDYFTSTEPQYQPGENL

[12] = molecular target: Tyrosine-protein kinase ABL1 (Homo sapiens) (UniProt P00519); assay: Inhibition of Abl at 10 uM by HTRF assay relative to control; outline: as §1
Sequence of Tyrosine-protein kinase ABL1 (Homo sapiens) (P00519 whole entry): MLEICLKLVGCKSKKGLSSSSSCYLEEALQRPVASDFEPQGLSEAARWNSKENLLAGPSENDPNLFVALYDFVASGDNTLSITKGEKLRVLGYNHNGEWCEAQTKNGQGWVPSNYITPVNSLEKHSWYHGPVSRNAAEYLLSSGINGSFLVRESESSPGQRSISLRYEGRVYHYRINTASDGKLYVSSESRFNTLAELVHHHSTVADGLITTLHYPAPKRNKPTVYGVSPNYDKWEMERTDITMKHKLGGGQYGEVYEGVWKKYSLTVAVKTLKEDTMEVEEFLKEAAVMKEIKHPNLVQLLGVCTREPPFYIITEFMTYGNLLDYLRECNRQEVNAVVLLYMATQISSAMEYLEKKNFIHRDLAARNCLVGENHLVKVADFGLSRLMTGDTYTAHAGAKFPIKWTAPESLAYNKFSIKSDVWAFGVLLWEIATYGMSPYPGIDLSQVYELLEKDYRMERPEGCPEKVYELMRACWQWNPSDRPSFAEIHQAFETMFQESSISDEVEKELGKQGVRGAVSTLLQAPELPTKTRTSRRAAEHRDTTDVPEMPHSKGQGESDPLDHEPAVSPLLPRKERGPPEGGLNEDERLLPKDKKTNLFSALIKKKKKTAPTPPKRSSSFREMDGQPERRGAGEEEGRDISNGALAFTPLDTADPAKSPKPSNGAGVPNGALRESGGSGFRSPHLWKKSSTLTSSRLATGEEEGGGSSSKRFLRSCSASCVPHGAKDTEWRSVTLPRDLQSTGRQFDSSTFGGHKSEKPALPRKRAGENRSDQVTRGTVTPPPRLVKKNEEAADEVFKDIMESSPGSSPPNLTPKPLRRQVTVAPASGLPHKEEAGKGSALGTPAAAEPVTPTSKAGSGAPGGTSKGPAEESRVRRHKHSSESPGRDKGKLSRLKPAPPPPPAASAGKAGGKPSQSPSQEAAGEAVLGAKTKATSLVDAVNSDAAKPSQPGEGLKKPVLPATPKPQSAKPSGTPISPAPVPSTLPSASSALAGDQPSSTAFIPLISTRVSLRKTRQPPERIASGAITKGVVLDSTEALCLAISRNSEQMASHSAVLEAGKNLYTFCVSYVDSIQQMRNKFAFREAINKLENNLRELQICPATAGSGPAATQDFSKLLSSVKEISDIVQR

Sequence of Insulin-like growth factor 1 receptor (Homo sapiens) (P08069 31-736 limits assumed): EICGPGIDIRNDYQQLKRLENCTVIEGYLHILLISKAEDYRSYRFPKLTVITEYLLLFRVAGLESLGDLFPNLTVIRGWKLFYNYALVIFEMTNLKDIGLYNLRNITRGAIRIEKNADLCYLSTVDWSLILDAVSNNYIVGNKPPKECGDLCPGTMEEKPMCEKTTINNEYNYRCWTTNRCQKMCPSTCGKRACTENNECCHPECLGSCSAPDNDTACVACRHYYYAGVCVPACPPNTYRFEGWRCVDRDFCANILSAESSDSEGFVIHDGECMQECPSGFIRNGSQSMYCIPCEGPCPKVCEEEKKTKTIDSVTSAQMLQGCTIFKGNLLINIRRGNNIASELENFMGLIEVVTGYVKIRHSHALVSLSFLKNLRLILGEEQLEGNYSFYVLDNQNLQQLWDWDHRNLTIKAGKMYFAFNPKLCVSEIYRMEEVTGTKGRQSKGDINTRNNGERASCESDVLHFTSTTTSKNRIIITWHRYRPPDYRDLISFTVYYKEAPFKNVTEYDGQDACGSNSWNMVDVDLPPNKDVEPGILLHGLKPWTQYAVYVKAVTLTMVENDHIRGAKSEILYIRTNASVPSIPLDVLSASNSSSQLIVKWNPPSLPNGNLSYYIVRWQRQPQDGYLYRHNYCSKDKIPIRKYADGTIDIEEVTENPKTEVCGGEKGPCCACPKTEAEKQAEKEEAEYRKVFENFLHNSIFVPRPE
Sequence of Insulin-like growth factor 1 receptor (Homo sapiens) (P08069 741-1367 limits assumed): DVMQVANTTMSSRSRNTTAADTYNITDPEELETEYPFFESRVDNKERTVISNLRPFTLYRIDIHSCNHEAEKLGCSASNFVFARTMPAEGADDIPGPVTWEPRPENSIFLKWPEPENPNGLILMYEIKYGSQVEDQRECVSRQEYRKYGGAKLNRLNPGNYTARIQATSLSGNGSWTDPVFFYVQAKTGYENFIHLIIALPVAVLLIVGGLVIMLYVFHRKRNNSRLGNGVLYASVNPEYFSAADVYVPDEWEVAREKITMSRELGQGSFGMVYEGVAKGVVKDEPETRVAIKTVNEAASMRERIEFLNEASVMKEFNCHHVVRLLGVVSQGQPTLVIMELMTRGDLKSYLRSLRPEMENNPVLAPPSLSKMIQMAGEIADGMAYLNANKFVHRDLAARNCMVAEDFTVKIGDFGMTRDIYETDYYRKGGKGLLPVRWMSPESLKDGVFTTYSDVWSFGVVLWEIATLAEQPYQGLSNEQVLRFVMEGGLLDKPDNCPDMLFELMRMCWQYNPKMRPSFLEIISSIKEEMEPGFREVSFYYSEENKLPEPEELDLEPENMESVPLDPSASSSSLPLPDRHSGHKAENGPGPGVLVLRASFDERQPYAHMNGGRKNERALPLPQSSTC

Structure (SMILES)	inhibition [1] [%]	inhibition [2] [%]	inhibition [3] [%]	inhibition [4] [%]	inhibition [5] [%]	inhibition [6] [%]	inhibition [7] [%]	inhibition [8] [%]	inhibition [9] [%]	inhibition [10] [%]	inhibition [11] [%]	inhibition [12] [%]
Cc1cccc(Oc2ccnc(N3CCC[C@H]3C(=O)NCc3cccnc3)n2)c1	0	0	0	6	0	0	0	0	0	6	0	7
O=C(c1nc(SCc2ccc(Cl)cc2)n2ccccc12)N1CCN(c2ncnc3c2CN(Cc2ccccc2)CC3)CC1	0	0	5	7	3	0	1	0	0	3	0	13
Cc1cccc(Oc2ccnc(N3CCN(C(=O)c4c(C)noc4C)CC3)n2)c1	0	0	0	13	0	0	6	0	2	4	0	0
CC(=O)CCCCC(=O)N1CCN(c2nccc(Oc3cccc(C)c3)n2)CC1	0	0	10	8	0	0	9	0	0	0	5	1
Cc1cccc(N(C)c2cc(Nc3cccc(C(=O)N4CCCC5CCCCC54)c3)ncn2)c1 (stereo not drawn)	0	0	0	2	0	0	1	0	0	0	3	13
Nc1nc(Nc2ccccc2)cc(N2CCC(C(=O)NCCc3ccccn3)CC2)n1	0	0	12	0	1	0	0	0	6	0	0	0
Cc1cccc(Oc2ccnc(N3CCC[C@H]3C(=O)NCCCn3ccnc3)n2)c1	8	0	3	0	0	0	9	0	0	2	0	5
CN(CCc1ccccn1)C(=O)c1cccc(Nc2nccc(Nc3ccc4ncsc4c3)n2)c1	50	17	19	70	0	0	16	5	1	13	69	69
CN(C)c1ccc(C(=O)N2CCN(c3ncnc4c3CN(Cc3ccccc3)CC4)CC2)c2ccccc12	0	0	4	6	8	0	0	0	0	2	0	8
